Screening data deposited in PubChem by several laboratories.
HGIII-sPLA2 inh – human group III sPLA2 inhibitors, primary screen, biochemical, QFRET, BODIPY PC-A2 liposome substrate; QFRET BODIPY PC-A2 liposome hydrolysis, fluorescence; inhibition, % at 12.2 µM; AID 743126, 2013; hit rate 0.56% among 370,000; Group 3 secretory phospholipase A2 (Homo sapiens), Q9NZ20;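 active means inhibition above mean plus 3 SD of compounds lying within the high and low control bounds, cut at about 19% in these data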;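 further: 0% = median of test compound wells and 100% = no enzyme DMSO wells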
MC4R barr agon – MC4R agonists recruiting beta-arrestin, primary screen, cell-based, luminescence, agonist arm of biased-ligand search | hit rate 0.98% among 360,000 | activation, % at 8.9 µM | AID 540308, 2011 | U2OS MC4R beta-arrestin complementation; percent of melanotan II response, DMSO zero;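 active means activation above a per-plate cutoff, the mean activation of sample wells on that plate plus 3 SD, cut at about 8% in these data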
Target sequence (P32245 whole entry, looked up): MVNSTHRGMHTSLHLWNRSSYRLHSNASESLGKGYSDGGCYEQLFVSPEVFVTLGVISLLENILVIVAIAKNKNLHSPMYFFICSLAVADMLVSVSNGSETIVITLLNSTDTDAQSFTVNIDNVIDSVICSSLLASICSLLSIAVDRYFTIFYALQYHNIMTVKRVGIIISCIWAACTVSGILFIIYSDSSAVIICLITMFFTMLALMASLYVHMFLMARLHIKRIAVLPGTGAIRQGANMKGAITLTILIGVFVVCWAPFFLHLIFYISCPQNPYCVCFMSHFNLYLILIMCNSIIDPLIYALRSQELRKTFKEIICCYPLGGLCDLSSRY
MC4R antag cAMP – MC4R antagonists of cAMP signaling, primary screen, cell-based, TR-FRET, antagonist arm of biased-ligand search; MC4R-expressing cells, MTII-stimulated cAMP, LANCE TR-FRET; inhibition, % at 6.5 µM; hit rate 0.48% among 360,000; AID 540295, 2011;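 active means inhibition above its plate's cutoff, the mean of tested wells on that plate plus 3 SD, cut at about 29% in these data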;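 further: 0% = Melanotan II alone and 100% = Melanotan II plus saturating MCL0020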
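Material: human MC4R-expressing U2OS cells. Probe or stimulus: Melanotan II challenge. Dosing: 6.5 µM single dose. Times: 30-min compound, 1-h challenge, 1-h detection, room temperature. Technique: TR-FRET with Eu-cAMP and labeled anti-cAMP, 671 nm. Replication: singlicate.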
NTR1 ag – agonists of human NTR1, primary screen, imaging, U2OS cells, beta-arrestin-GFP, high content; Neurotensin receptor type 1 (Homo sapiens), P30989; NTR1-U2OS beta-arrestin-GFP spot imaging, agonist mode; activation, % at 20 µM; hit rate 0.17% among 330,000;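 active means activation at or above 40% of the spot to cytoplasm intensity ratio, with at least 20 cells analyzed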;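 further: 0% = DMSO without peptide and 100% = 100 nM NTR1 peptide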
Bfl-1 A1 inh – caspase 3/7 activation in MEF A1-2A-BIM cells, primary screen, A1 inhibitor project, cell-based, luminescence, HTS; caspase activation, % (concentration not given with the values); hit rate 0.066% among 330,000; Caspase-Glo 3/7 luminescence, 3 h; percent of clofoctol response, vehicle zero;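 active means over half of replicate activation scores above 10%, or exactly half above 10 with the replicate mean above 10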
Granule exo inh – LAMP-1 surface exposure blockers, TALL-104 cells – cell-based, flow cytometry, MLPCN library, primary screen; hit rate 0.66% among 360,000; inhibition, % at 10 µM; TALL-104 LAMP-1 surface exposure; cells stimulated with thapsigargin and PMA; AID 651702, 2012;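 active means inhibition above about 55%, limit read from the data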
U2OS cAMP counter – nonselective cAMP signaling inhibitors, parental cells, counter-screen for MC4R biased antagonist project, cell-based, TR-FRET, U2OS, forskolin, triplicate. LANCE TR-FRET. AID 602193, 2012. hit rate 26% among 1,600. shares compounds with MC4R antag cAMP. inhibition, % at 6.5 µM;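 active means mean inhibition over triplicates above the low-control well mean plus 3 SD, set per campaign, cut at about 13% in these data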;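 further: signal is single emission at 671 nm which falls as cellular cAMP rises; 0% = forskolin-stimulated wells and 100% = buffer without forskolin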
MC4R cAMP antag – MC4R cAMP antagonists, retest, confirmation, cell-based, TR-FRET; shares compounds with MC4R antag cAMP; MC4R-expressing cells, MTII-stimulated cAMP; inhibition, % at 6.5 µM; hit rate 27% among 1,600; in the data active means inhibition above about 29%;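 further: 0% = agonist stimulated wells alone and 100% = agonist stimulated wells plus saturating reference antagonist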
* marks the source's active call; other numbers are inactive results. A selection: hits, their analogues and other compounds. The true share with any hit is near 2.5%.

What do the screens show for `COc1cccc(NC(=O)CN(C)C(C)C(=O)Nc2cc([N+](=O)[O-])ccc2Cl)c1` (stereo not given)?
HGIII-sPLA2 inh: -6; MC4R barr agon: -2; MC4R antag cAMP: 13; NTR1 ag: 1; Bfl-1 A1 inh: 0; Granule exo inh: -9

How did CCC(=O)Nc1ccc2c(c1)C(=O)N(C)[C@@H]1CC[C@@H](CC(=O)OC)O[C@H]1CO2 do in these assays?
HGIII-sPLA2 inh: 5

Results for Nn1c(SCC(=O)Nc2ccccc2-c2ccccc2)nnc1-c1cc(-c2ccc(F)cc2)n[nH]1 ?
HGIII-sPLA2 inh: -4

Results for Cn1cccc1C(=O)N1CCN(S(=O)(=O)c2ccccc2F)CC1 ?
HGIII-sPLA2 inh: -4

How did COc1ccc(C2=NN(C(=O)c3cccs3)C(c3ccccc3OC)C2)cc1OC (stereo not given) do in these assays?
HGIII-sPLA2 inh: -2; MC4R barr agon: 0; MC4R antag cAMP: -6; NTR1 ag: 6; Bfl-1 A1 inh: 0; Granule exo inh: 3

How did O=C(O)CCn1c(=O)n(CCC(=O)O)c(=O)n(CCC(=O)O)c1=O do in these assays?
HGIII-sPLA2 inh: 3; MC4R barr agon: -3; MC4R antag cAMP: 29*; NTR1 ag: 2; Bfl-1 A1 inh: -1; Granule exo inh: -4; U2OS cAMP counter: -3; MC4R cAMP antag: -12

How did O=C(Nc1ccccc1-c1ccccc1)c1cccc(C(F)(F)F)c1 do in these assays?
HGIII-sPLA2 inh: 18; MC4R barr agon: 3; MC4R antag cAMP: 5; NTR1 ag: 1; Bfl-1 A1 inh: 0; Granule exo inh: 2

Results for CCN(c1ccccc1)S(=O)(=O)c1ccc(OC)c(NC(=O)Cn2cnc3c2c(=O)n(C)c(=O)n3C)c1 ?
HGIII-sPLA2 inh: -6; MC4R barr agon: 6; MC4R antag cAMP: 41*; NTR1 ag: 0; Bfl-1 A1 inh: 0; Granule exo inh: 2; U2OS cAMP counter: 4; MC4R cAMP antag: 10

What do the screens show for `O=C(c1cccc([N+](=O)[O-])c1)c1ccc2c(c1)OCCOCCOCCOCCO2`?
HGIII-sPLA2 inh: -1; MC4R barr agon: 1; MC4R antag cAMP: 35*; NTR1 ag: 0; Bfl-1 A1 inh: 1; Granule exo inh: 4; U2OS cAMP counter: 1; MC4R cAMP antag: 0

Results for O=c1c(=Nc2ccccc2O)c(=O)c2ccccc12 ?
HGIII-sPLA2 inh: 3; MC4R barr agon: -2; MC4R antag cAMP: 34*; NTR1 ag: 0; Bfl-1 A1 inh: -2; Granule exo inh: 2; U2OS cAMP counter: 4; MC4R cAMP antag: -1

How did COC(=O)COc1ccc(S(=O)(=O)N2CCN(c3ccc(F)cc3)CC2)cc1 do in these assays?
HGIII-sPLA2 inh: -2; MC4R barr agon: 2; MC4R antag cAMP: 31*; NTR1 ag: 5; Bfl-1 A1 inh: 0; Granule exo inh: 7; U2OS cAMP counter: 16*; MC4R cAMP antag: 46*

Results for CN(C)S(=O)(=O)c1cccc(C(=O)N/N=C\c2ccccc2[N+](=O)[O-])c1 ?
HGIII-sPLA2 inh: 1

What do the screens show for `CC(=O)CC[C@@H]1CC[C@]2(CCCN(C(=O)C3CCCCC3)C2)O1`?
HGIII-sPLA2 inh: 4

Results for CCCCCCCCN1C(=O)[C@@H](CC(=O)NCC2CCCCC2)C[C@@]2(C(=O)OC)C1=C[C@H](C(C)C)O[C@@H]2C1CC1 ?
HGIII-sPLA2 inh: 2

What do the screens show for `COC(=O)COc1ccc2cc(-c3ccc(OC)cc3)c(=O)oc2c1`?
HGIII-sPLA2 inh: -4; MC4R barr agon: 0; MC4R antag cAMP: 39*; NTR1 ag: 2; Bfl-1 A1 inh: -2; Granule exo inh: 5; U2OS cAMP counter: 26*; MC4R cAMP antag: 42*

How did COc1ccc(/C=N/Nc2cc(C)nc(NS(=O)(=O)c3ccc(C)cc3)n2)cc1 do in these assays?
HGIII-sPLA2 inh: -21; MC4R barr agon: -2; MC4R antag cAMP: 32*; NTR1 ag: 2; Bfl-1 A1 inh: 1; Granule exo inh: 5; U2OS cAMP counter: 2; MC4R cAMP antag: 21

Results for COC(=O)c1ccc2c(=O)n(Cc3ccco3)c(SCC(=O)Nc3cc(C)on3)nc2c1 ?
HGIII-sPLA2 inh: 16; MC4R barr agon: 0; MC4R antag cAMP: 13; NTR1 ag: 2; Bfl-1 A1 inh: 0; Granule exo inh: -2

Results for COCCNC(=O)c1ccccc1NC(=O)Nc1ccccc1 ?
HGIII-sPLA2 inh: 2; MC4R barr agon: 0; MC4R antag cAMP: 31*; NTR1 ag: 0; Bfl-1 A1 inh: 0; Granule exo inh: -1; U2OS cAMP counter: 3; MC4R cAMP antag: 11

Results for CSCCC(Nc1ncnc2ccc(Br)cc12)C(=O)O (stereo not given) ?
HGIII-sPLA2 inh: 1; MC4R barr agon: 0; MC4R antag cAMP: 31*; NTR1 ag: 1; Bfl-1 A1 inh: 0; Granule exo inh: 1; U2OS cAMP counter: 8; MC4R cAMP antag: 12

What do the screens show for `CC(=NNC(=O)CSc1nnc(-c2ccccc2)n1-c1ccccc1)c1ccc2ccccc2c1`?
HGIII-sPLA2 inh: -6

How did COc1ccc(CC(=O)Nc2cc3oc4ccccc4c3cc2OC)cc1 do in these assays?
HGIII-sPLA2 inh: -17; MC4R barr agon: -1; MC4R antag cAMP: 29*; NTR1 ag: 2; Bfl-1 A1 inh: -2; Granule exo inh: 0; U2OS cAMP counter: 0; MC4R cAMP antag: 0

How did COC(=O)c1cc2c(c3c4cc(C)ccc4n(S(=O)(=O)c4ccc(C)cc4)c13)C(=O)N(Cc1ccccc1)C2 do in these assays?
HGIII-sPLA2 inh: 1

How did COc1ccc2nc(C)cc(SCC(=O)NNC(=O)COc3cccc4ccccc34)c2c1 do in these assays?
HGIII-sPLA2 inh: -43; MC4R barr agon: 1; MC4R antag cAMP: -1; NTR1 ag: 13; Bfl-1 A1 inh: 0; Granule exo inh: -7
